# The entries come from a sample that favours hits as a whole.
# PGC1a Ac signal = compounds raising PGC1a acetylation signal, primary screen, PGC1a modulator project, cell-based, U2OS, AlphaScreen, signal-increasing mode. overnight. activation, % at 15.6 µM. 0.21% of 350,000 active;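 active = every replicate reaching activation of at least 50%, whatever the mean replicate activation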;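 note: hits raise the AlphaScreen acetylation signal above neutral controls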
#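 detection = AlphaScreen lysate read | assay system = U2OS cells expressing flag-PGC1a plus GCN5 | input = 7000 cells/well | dosing = one concentration | times = compound overnight at 37 °C, each detection step 1 h RT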
# * = called active by the depositor.
SMILES,PGC1a Ac signal
N#C/C(=C\C=C\c1ccccc1[N+](=O)[O-])C(=O)NCc1ccccc1,127.6*
OC[C@H]1[C@@H](c2ccc(C#CC3CCCC3)cc2)[C@@H]2CN(CCC(F)(F)F)CCCCN12,60.2*
CCOC(=O)C1(Cc2cccc(F)c2)CCN(Cc2ccc(COC)o2)CC1,-44.7
Cc1cc(Br)c(OCc2ccc(C(=O)N/N=C/c3ccc[nH]3)cc2)c(Br)c1,-86.7
C[C@@H]1CN([C@@H](C)CO)C(=O)CCCn2nncc2CO[C@H]1CN(C)CC1CCCCC1,-52.3
Cc1cc2oc(=O)cc(CN3CCC(C)CC3)c2cc1C,-41.9
CC(Oc1ccc2c3c(c(=O)oc2c1)CCC3)C(=O)N[C@@H](Cc1ccccc1)C(=O)O (stereo partly specified),-74.6
CC(N=C1NS(=O)(=O)c2ccccc21)C(=O)NCCCc1ccccc1 (stereo unspecified),-46.5
O=C(CS(=O)CC(=O)Nc1cccc2c1CCCC2)Nc1ccc(F)cc1 (stereo unspecified),65.9*
C[C@H](CO)N1C[C@H](C)[C@@H](CN(C)Cc2ccc(C(F)(F)F)cc2)Oc2ccc(NS(=O)(=O)c3ccc(F)cc3)cc2C1=O,-103.3
COc1ccccc1C(=O)Nc1nnc(CCc2ccccc2)s1,69.0*
O=C(CCCc1cccs1)NCCc1c[nH]c2ccccc12,-41.5
CC1CC1C(=O)N(C)CC(=O)Nc1cccc(F)c1 (stereo unspecified),77.6*
Cc1ccc(NC(=O)C2C(c3ccccc3)C2(Cl)Cl)c(C)c1 (stereo unspecified),-70.6
COCCNC(=O)CN1CCC(NC(=O)C(C)(C)C)CC1,-44.6
CC1=NN(C(=O)c2ccc(C)cc2)C(O)(C(F)(F)OC(F)(F)F)C1 (stereo unspecified),54.9*
CCOC(=O)COc1ccc(/C=C/[N+](=O)[O-])c(OCC(=O)OCC)c1,77.0*
CCOc1ccc(OCc2ccc(C(=O)NN=Cc3ccc[nH]3)cc2)cc1,-46.5
C=CCn1c(SCc2c(C)noc2C)nc2ccccc2c1=O,74.0*
C[C@H]1CN([C@@H](C)CO)C(=O)c2cccc(NC(=O)C3CCCCC3)c2O[C@H]1CN(C)Cc1ccc(C(=O)Nc2ccccc2N)cc1,173.2*
C[C@@H]1CN([C@H](C)CO)C(=O)c2cc(C#CC3CC3)cnc2O[C@H]1CN(C)C(=O)Nc1ccc(F)cc1,-40.7
CCOC(=O)C1=C(Nc2ccccc2)OCC1=O,-46.5
O=C(CCl)N=c1sccn1Cc1ccc(Cl)cc1Cl,-65.8
CC(=O)c1c(C)oc2ccc(N(C(C)=O)S(=O)(=O)c3ccc(Cl)c([N+](=O)[O-])c3)cc12,-61.3
COc1ccc([N+](=O)[O-])c(S(=O)(=O)c2ccc(Cl)cc2)n1,-45.3
SMILES,PGC1a Ac signal
CSCC(=O)N1CCCC(CO)(Cc2ccccc2C)C1 (stereo unspecified),-109.0
O=C(Cc1ccccc1)N1CCN(c2ccc([N+](=O)[O-])cc2)CC1,117.6*
O=C(Cn1ncc(Cl)c(Cl)c1=O)N1CCN(S(=O)(=O)c2ccc3ccccc3c2)CC1,-76.7
CCOc1ccc(-c2[nH]ncc2-c2ccc(OC)c(OC)c2)c(O)c1,67.6*
O=c1c2cccnc2n(-c2ccccc2)n1Cc1ccc(Cl)cc1,-101.0
Cc1ccc(CNn2cnnc2SCC(=O)NC(C)(C)C)cc1,-42.4
C[C@H](NC(=O)C[C@H]1CC[C@@H](NC(=O)C2CC2)[C@H](CO)O1)c1ccccc1,-51.7
O=S(=O)(Nc1ccccn1)c1ccc(-n2cccn2)cc1,-46.0
Cc1cc(S(=O)(=O)Nc2ccc3ccccc3c2)c(C)s1,58.3*
O=C1C(Cl)=C(N2CCOCC2)C(=O)N1CCc1ccccc1,-42.4
CN(C)S(=O)(=O)c1ccc(N2CCCC2)c(C(=O)NCc2cccc(C(F)(F)F)c2)c1,92.5*
COc1cc(CN2[C@@H]3CNC[C@H]2C3c2ccc(-c3ccccc3)cc2)cc(OC)c1 (stereo partly specified),52.5*
COc1cccc2cc(C(C)N(CCCN3CCOCC3)C(=S)Nc3cc(C)ccc3C)oc12 (stereo unspecified),-43.8
C#CC(=O)N(c1cccc(OC)c1)C(C(=O)NC1CCCC1)c1cccs1 (stereo unspecified),-93.0
CCCNC(=O)COC(=O)c1ccccc1C(=O)c1ccc(Cl)c([N+](=O)[O-])c1,126.9*
CCCCN=C1NC(=O)C(CC(=O)Nc2ccc(Cl)cc2)S1 (stereo unspecified),171.3*
Cc1ccc(C(=O)Cn2c(C(=O)OCCO)cc3ccccc32)cc1,65.3*
C[C@H](CO)N1C[C@H](C)[C@@H](CN(C)CC2CCCCC2)Oc2c(NC(=O)c3nc4ccccc4s3)cccc2C1=O,-54.8
O=C(Nc1ccc(N2CCN(Cc3ccccc3F)CC2)cc1)c1ccc([N+](=O)[O-])o1,-72.7
CC1(C)OC(=O)C(=Cc2ccc[nH]2)C(=O)O1,-40.2
N#Cc1ccc(CCc2ccccc2)[nH]c1=O,-43.2
CC(C)(CO)CNc1ccn2nccc2n1,-43.4
CCC(=O)Nc1ccc(C(=O)Cn2ncc(Cl)c(Cl)c2=O)cc1,265.2*
CN1CCN(CCP(=O)(c2ccccc2)c2ccccc2)CC1,-40.8
O=C(Nc1ccc(F)cc1)N[C@H]1C=C[C@H](CC(=O)N2CCCCC2)O[C@H]1CO,-42.8
SMILES,PGC1a Ac signal
CC(C)(C)NC(=O)Cn1nnc(-c2ccccc2NC(=O)c2ccco2)n1,-44.4
O=C(CC1SC(=Nc2ccc3c(c2)OCCO3)NC1=O)Nc1ccc(F)cc1F (stereo unspecified),188.6*
O=[N+]([O-])c1cc(F)c2cccnc2c1O,-42.5
COc1ccc(Nc2nc(N)c(C(=O)c3ccc(OC)cc3)s2)cc1,82.8*
O=C(COc1cccnc1[N+](=O)[O-])NCCc1ccc(Cl)cc1,-49.1
COc1cccc(S(=O)(=O)N2C[C@@H]3N[C@H](C2)C3c2ccc(-c3ccccc3C)cc2)c1 (stereo partly specified),242.1*
CCOC(=O)c1c(NC(=O)/C=C/C(=O)O)sc(C)c1-c1ccc(C(C)(C)C)cc1,-46.9
COCCCNC(=O)c1cc(=O)n(Cc2ccc(Cl)cc2)c2ccccc12,-45.1
CN(C)CC(C(=O)c1ccccc1)c1ccccc1 (stereo unspecified),-138.8
CSc1nc2c(c(=O)[nH]c(=O)n2C)n1Cc1ccccc1,-43.1
O=Nc1ccc(O)c2ncccc12,245.0*
CCOc1ccc2nc(NCCNC(=O)Nc3ccccc3)c(C#N)cc2c1,-64.2
CC(=O)Nc1cccc(-c2ccnc3c2CC(C)(C(=O)Nc2ccc4c(c2)OCO4)O3)c1 (stereo unspecified),69.8*
CN1CCN(/N=C/c2ccc(N(c3ccccc3)c3ccccc3)cc2)CC1,-56.4
O=C(c1ccccc1)C1OC1C(=O)c1ccccc1 (stereo unspecified),76.7*
O=C(N/N=C/c1ccc(O)c2ncccc12)c1cccc(Br)c1,-66.8
O=C(N/N=C/C(Br)=C/c1ccccc1)c1cccs1,166.4*
Oc1ccc(-c2nc(-c3ccc(O)c(O)c3)cs2)cc1,-46.3
COc1ccc2c([N+](=O)[O-])c(N3CCCC3)[nH]c2c1,-48.3
CCn1c(Oc2ccccc2F)nc2c1c(=O)n(C)c(=O)n2C,-40.4

# Screening results from PubChem.
